S1P1 ag-PAM: activates or potentiates agonism at human S1P1 receptor. P21453. S1P1 CRE-bla cells, forskolin, beta-lactamase FRET, potentiator mode; S1P1 agonist co-added at EC20, 2 nM; 100% = saturating reference agonist, 0% = basal. activation, % at 9.5 µM. hit rate 0.57% among 56,000;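 active = activation above a cutoff set at the mean activation of all tested compounds plus 3 SD, cut at about 54% in these data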;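 also: forskolin at 4 µM as EC80 and the EC20 agonist is SEW2871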
TNAP act mid DEA: activators of human TNAP at intermediate phosphate acceptor | purified TNAP, CDP-star luminescence, 100 mM DEA, 30 min; active compounds read high; scale: 0 levamisole-inhibited, 1 vehicle-only enzyme | P05186 | 64,000 tested, under 10 active | activation factor at 20 µM;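 active = activation factor of at least 2 at 20 µM, relative to controls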
M1 antag: blocks the rat M1 muscarinic receptor response to acetylcholine; hit rate 3.4% among 64,000; B-score at 10 µM; P08482; CHO-M1 cells, Fluo-4 calcium, ACh EC80 antagonist mode; active compounds read low;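 active = calcium fluorescence response, raw or row-and-column corrected B-score, differing from the plate sample mean either way at a set confidence level, mostly lower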
D1 allo mod: D1 dopamine receptor (human) allosteric modulation; P21728; HEK293 D1, CRE-luciferase, dopamine EC30 potentiation; actives deviate in either direction; B-score at 10 µM; hit rate 5.9% among 58,000;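 active = luminescence count or its row- and column-corrected plate score outside the 99.7% band of the plate's sample wells, on either side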
Target sequence (P21728 whole entry, looked up): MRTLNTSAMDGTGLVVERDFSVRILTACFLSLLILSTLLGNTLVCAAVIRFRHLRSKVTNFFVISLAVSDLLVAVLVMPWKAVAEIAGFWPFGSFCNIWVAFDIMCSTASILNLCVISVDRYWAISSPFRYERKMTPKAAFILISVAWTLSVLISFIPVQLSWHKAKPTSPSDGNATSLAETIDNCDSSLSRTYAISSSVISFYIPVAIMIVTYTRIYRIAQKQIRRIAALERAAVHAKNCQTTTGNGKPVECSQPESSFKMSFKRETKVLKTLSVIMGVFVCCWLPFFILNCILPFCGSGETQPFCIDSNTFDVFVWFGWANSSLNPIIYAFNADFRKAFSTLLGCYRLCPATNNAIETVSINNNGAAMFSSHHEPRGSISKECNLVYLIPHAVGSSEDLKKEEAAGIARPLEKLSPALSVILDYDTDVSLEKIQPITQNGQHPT
M1 ag: activates the M1 muscarinic receptor; CHO-M1 cells, Fluo-4 calcium fluorescence, agonist mode; active compounds read high; AID 626; B-score at 10 µM; hit rate 3% among 64,000;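 active = fluorescence rise, raw or as B-score row- and column-corrected plate score, outside the 99.7% band of its plate's samples, either direction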
S1P3 ag: activates the human S1P3 receptor; S1P3 NFAT-BLA reporter cells, agonism, FRET ratio; relative to 1 µM S1P, basal subtracted; hit rate 0.1% among 60,000; Q99500; AID 373; activation, % at 4.5 µM;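 active = activation above the screen-wide mean plus 3 SD, cut at about 4.5% in these data, passing the limit was not always enough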
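Material: Human S1P3 NFAT-BLA reporter CHO cells | Incubation: Overnight plating, 4 h compound 37 °C, 2 h substrate RT | Signal: FRET β-lactamase substrate fluorescence, excitation 405 nm, 460/535 nm emission ratio, background-subtracted | Compound: 4.5 µM final, single dose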
M1 antag conf: M1 muscarinic receptor (rat) antagonism, confirmed | shares compounds with M1 antag | CHO-M1 cells, Fluo-4 calcium, ACh EC80 antagonism; active compounds read low | calcium response (max-min fluorescence) at 10 µM | hit rate 43% among 1,700;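 active = calcium response below the same-plate mean of wells given acetylcholine alone at its 80%-effect dose, minus 3 SD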
mGluR4 antag: mGluR4 (human) activity, M1 antagonist secondary assay. fluorescence response (max-min) at 10 µM. hit rate 0.9% among 1,700. shares compounds with M1 antag. CHO-mGluR4 calcium flux, Fluo-4 fluorescence, glutamate EC80; active compounds read low;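 active = fluorescence response below the plate's average for near-maximal glutamate wells, less 3 SD of those wells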;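 also: raw unnormalized fluorescence span taken in the window right after glutamate addition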
Numbers stand for hits. Rows were chosen to be rich in hits. Some 11% of all compounds tested hit in one or more screens of this group.

For O=c1c2c3nc4ccccc4nc3n(-c3ccc4c(c3)OCCO4)c2ncn1C1CCCC1 the results were S1P1 ag-PAM inactive, TNAP act mid DEA inactive, M1 antag inactive, D1 allo mod inactive, M1 ag inactive and S1P3 ag inactive.
CN1CCN(c2nc(NCCOC34CC5CC(CC(C5)C3)C4)nc(OCC(F)(F)F)n2)CC1 was read as S1P1 ag-PAM inactive, TNAP act mid DEA inactive, M1 antag -6.2, D1 allo mod inactive, M1 ag inactive, S1P3 ag inactive, M1 antag conf 484 and mGluR4 antag inactive.
Screening COC(=O)c1sc(S(=O)(=O)N2CCCCC2)c(C(=O)OC)c1C returned S1P1 ag-PAM inactive, TNAP act mid DEA inactive, M1 antag -4.48, D1 allo mod inactive, M1 ag inactive, S1P3 ag inactive, M1 antag conf 248 and mGluR4 antag inactive.
O=C(CCCSc1nc2ccccc2s1)Nc1nccs1 was read as S1P1 ag-PAM inactive, TNAP act mid DEA inactive, M1 antag -2.7, D1 allo mod inactive, M1 ag inactive, S1P3 ag inactive, M1 antag conf inactive and mGluR4 antag inactive.
For CNC(=O)C1C2C=CC3(O2)C1C(=O)N(C1CC1)C3C(=O)NCc1ccc(OC)cc1 (stereo not given) the results were TNAP act mid DEA inactive, M1 antag -2.1, D1 allo mod inactive, M1 ag inactive, M1 antag conf inactive and mGluR4 antag inactive.
Screening CC(C)Cn1c(NCCN(C)C)nc2c1c(=O)[nH]c(=O)n2C returned S1P1 ag-PAM inactive, TNAP act mid DEA inactive, M1 antag inactive, D1 allo mod inactive, M1 ag inactive and S1P3 ag inactive.
Screening Cc1noc(C)c1CSc1nnnn1-c1ccc(Cl)cc1 returned S1P1 ag-PAM inactive, TNAP act mid DEA inactive, M1 antag inactive, D1 allo mod inactive, M1 ag inactive and S1P3 ag inactive.
For CC(C)N(CCCNC(=O)C1CCN(S(=O)(=O)N2CCOCC2)CC1)Cc1ccccc1 the results were S1P1 ag-PAM inactive, TNAP act mid DEA inactive, M1 antag -3.75, D1 allo mod inactive, M1 ag inactive, S1P3 ag inactive, M1 antag conf inactive and mGluR4 antag inactive.
For CC(=O)Nc1cccc(NC(=O)CSc2nnnn2Cc2ccccc2)c1 the results were S1P1 ag-PAM inactive, TNAP act mid DEA inactive, M1 antag inactive, D1 allo mod inactive, M1 ag inactive and S1P3 ag inactive.
Screening OC(CCN1CCCC1)(c1ccccc1)C1CCCCC1 (stereo not given) returned S1P1 ag-PAM inactive, TNAP act mid DEA inactive, M1 antag -16.2, D1 allo mod inactive, M1 ag inactive, S1P3 ag inactive, M1 antag conf 17.5 and mGluR4 antag inactive.
For O=c1ccc2cc3c([nH]c4ccc(Br)cc43)oc-2c1O the results were S1P1 ag-PAM inactive, TNAP act mid DEA inactive, M1 antag -1.4, D1 allo mod inactive, M1 ag inactive, S1P3 ag inactive, M1 antag conf inactive and mGluR4 antag inactive.
CC1CCCN(Cc2nc3c(c(=O)n(C)c(=O)n3C)n2Cc2c(F)cccc2Cl)C1 (stereo not given) was read as S1P1 ag-PAM inactive, TNAP act mid DEA inactive, M1 antag -1, D1 allo mod inactive, M1 ag inactive, S1P3 ag inactive, M1 antag conf inactive and mGluR4 antag inactive.
For CN(c1ccc(C(=O)Nc2ccccc2C(F)(F)F)cc1)S(C)(=O)=O the results were S1P1 ag-PAM inactive, TNAP act mid DEA inactive, M1 antag inactive, D1 allo mod inactive, M1 ag inactive and S1P3 ag inactive.
Screening O=C(Cc1ccc(Cl)cc1)Nc1cccc(-c2nnc(-c3ccco3)o2)c1 returned S1P1 ag-PAM inactive, TNAP act mid DEA inactive, M1 antag inactive, M1 ag inactive and S1P3 ag inactive.
`Cc1ccc(-c2ccc(=O)n(CC(=O)N3CCN(c4cccc(C)c4)C(C)C3)n2)cc1` (stereo not given) gave S1P1 ag-PAM inactive, TNAP act mid DEA inactive, M1 antag inactive, D1 allo mod inactive, M1 ag inactive and S1P3 ag inactive.
Cc1nnc(C)n1N1C(=O)c2cccc3cccc(c23)C1=O was read as S1P1 ag-PAM inactive, TNAP act mid DEA inactive, M1 antag inactive, D1 allo mod inactive, M1 ag inactive and S1P3 ag inactive.
Screening COc1ccccc1N1CCN(C(=O)c2sc3nc(-c4ccccc4)cn3c2C)CC1 returned S1P1 ag-PAM inactive, M1 antag -3.5, D1 allo mod inactive, M1 ag inactive, S1P3 ag inactive, M1 antag conf inactive and mGluR4 antag inactive.
Cc1c(NC2=NC3(CCCCC3)Cc3ccccc32)c(=O)n(-c2ccccc2)n1C was read as S1P1 ag-PAM inactive, TNAP act mid DEA inactive, M1 antag -2.69, D1 allo mod inactive, M1 ag inactive, S1P3 ag inactive, M1 antag conf 62 and mGluR4 antag inactive.
`CN(CCCNC(=O)C1CCN(S(=O)(=O)N2CCC3(CC2)OCCO3)CC1)Cc1ccccc1` gave TNAP act mid DEA inactive, M1 antag inactive, D1 allo mod inactive and M1 ag inactive.
For COc1nc(-c2ccc(C)cc2)ccc1-c1noc(-c2ccco2)n1 the results were S1P1 ag-PAM inactive, TNAP act mid DEA inactive, M1 antag inactive, D1 allo mod inactive, M1 ag inactive and S1P3 ag inactive.
For Cc1noc(C)c1COC(=O)c1cccnc1SCC(=O)Nc1ccc2c(c1)OCO2 the results were S1P1 ag-PAM inactive, TNAP act mid DEA inactive, M1 antag -6.2, D1 allo mod inactive, M1 ag inactive, S1P3 ag inactive, M1 antag conf 132 and mGluR4 antag inactive.
CCOC(=O)N1CCC(NC(=O)c2ccc(CS(=O)(=O)c3ccccc3C)o2)CC1 was read as S1P1 ag-PAM inactive, TNAP act mid DEA inactive, M1 antag inactive, D1 allo mod inactive, M1 ag inactive and S1P3 ag inactive.
`CCOC(=O)c1cnc(-n2nc(C)cc2C)nc1NC` gave S1P1 ag-PAM inactive, TNAP act mid DEA inactive, M1 antag inactive, D1 allo mod inactive, M1 ag inactive and S1P3 ag inactive.
For CCN(CCCNC(=O)C1CCN(S(=O)(=O)c2cccc3nonc23)CC1)Cc1ccccc1 the results were TNAP act mid DEA inactive, M1 antag -6.83, D1 allo mod inactive, M1 ag inactive, M1 antag conf 304 and mGluR4 antag inactive.
`CCOc1ccccc1NC(=O)CN(c1ccc(C)cc1)S(=O)(=O)c1c(C)n[nH]c1C` gave S1P1 ag-PAM inactive, TNAP act mid DEA inactive, M1 antag -2.39, D1 allo mod inactive, M1 ag inactive, S1P3 ag inactive, M1 antag conf inactive and mGluR4 antag inactive.
O=c1cc(CSc2nnc(COc3ccccc3Cl)o2)nc2sccn12 was read as S1P1 ag-PAM inactive, TNAP act mid DEA inactive, M1 antag inactive, D1 allo mod inactive, M1 ag inactive and S1P3 ag inactive.

Bioassay records from PubChem BioAssay.
